“And” between values parts separate entries of the source, which are not always exact repeats. Equal entries are not always repeated.
Tested on: HEK-293T
Assay: Multiplex assay against HEK293T
Type: toxicity, cell-based
Settings: human
In short: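 Cells were classed with CellPathfinder machine-learning gating, first as Hoechst high-intensity objects or normal cells, then (normal cells) as healthy, pyknosed or fragmented nuclei, and finally (pyknosed cells) as mitotic or apoptotic. Staining of live cells at seeding used Hoechst33342, BioTracker Green Microtubule Cytoskeleton Dye, MitoTracker Red and Annexin V Alexa Fluor 680, with imaging on a CQ1 microscope at 37°C and 5% CO2 after compound addition. Tubulin, mitochondrial-mass and membrane-permeability phenotypes are per cents of healthy-nucleus cells.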

[1] = 12 h, 1 µM, compound concentration 1 uM
[2] = 12 h, 10 µM, compound concentration 10 uM
[3] = 24 h, 1 µM, compound concentration 1 uM
[4] = 24 h, 10 µM, compound concentration 10 uM
[5] = 48 h, 1 µM, compound concentration 1 uM
[6] = 48 h, 10 µM, compound concentration 10 uM

In the case of `CNc1nc(NCc2ncccn2)c2c(-c3ccc4ncccc4c3)c[nH]c2n1`, the “Population Apoptotic (%)” value [1] was 9.22% and 10.1%, the “Population Fragmented Nuclei (%)” value [1] was 2.26% and 3.88% and the “Population Hoechst High Intensity Objects (%)” value [1] was 0.25% and 0%. For the same molecule, the “Population Membrane Permeable-Phenotype (%)” value [1] was 0.81% and 0%, the “Population Mitotic Cells (%)” value [1] was 90.78% and 89.9% and the “Population Normal (%)” value [1] was 99.75% and 100%. The “Population Pyknosed Nuclei (%)” value [1] was 35.43% and 76.74%, the “Population Apoptotic (%)” value [2] was 13.38% and 23.23% and the “Population Fragmented Nuclei (%)” value [2] was 2.88% and 3.98%. For the same molecule, the “Population Hoechst High Intensity Objects (%)” value [2] was 0.64% and 0%, the “Population Membrane Permeable-Phenotype (%)” value [2] was 0% and the “Population Mitotic Cells (%)” value [2] was 86.62% and 76.77%. For the same molecule, the “Population Normal (%)” value [2] was 99.36% and 100%, the “Population Pyknosed Nuclei (%)” value [2] was 45.51% and 88.07% and the “Population Tubulin-Different-Phenotype (%)” value [2] was 20.5% and 42.86%. The “Total Cell Count” value [2] was 314 and 176, the “Population Apoptotic (%)” value [3] was 7.44% and 13.04% and the “Population Fragmented Nuclei (%)” value [3] was 1.55% and 3.01%. For the same molecule, the “Population Healthy Nuclei (%)” value [3] was 79.72% and 45.11%, the “Population Hoechst High Intensity Objects (%)” value [3] was 0.15% and 0% and the “Population Membrane Permeable-Phenotype (%)” value [3] was 0.78% and 0%. For the same molecule, the “Population Mitochondria Different-Phenotype (%)” value [3] was 15.34% and 13.33%, the “Population Mitotic Cells (%)” value [3] was 92.56% and 86.96% and the “Population Normal (%)” value [3] was 99.85% and 100%. For the same molecule, the “Population Pyknosed Nuclei (%)” value [3] was 18.73% and 51.88%, the “Population Tubulin-Different-Phenotype (%)” value [3] was 9.13% and 10% and the “Population Apoptotic (%)” value [4] was 21.74% and 18.6%. For the same molecule, the “Population Fragmented Nuclei (%)” value [4] was 2.16% and 2.65%, the “Population Healthy Nuclei (%)” value [4] was 75.72% and 29.1% and the “Population Hoechst High Intensity Objects (%)” value [4] was 0%. The “Population Membrane Permeable-Phenotype (%)” value [4] was 2.22% and 7.27%, the “Population Mitochondria Different-Phenotype (%)” value [4] was 39.37% and 32.73% and the “Population Mitotic Cells (%)” value [4] was 78.26% and 81.4%. For the same molecule, the “Population Normal (%)” value [4] was 100%, the “Population Tubulin-Different-Phenotype (%)” value [4] was 28.89% and 25.45% and the “Total Cell Count” value [4] was 416 and 189. For the same molecule, the “Population Fragmented Nuclei (%)” value [5] was 3.92% and 2.35%, the “Population Healthy Nuclei (%)” value [5] was 88.02% and 64.71% and the “Population Hoechst High Intensity Objects (%)” value [5] was 0% and 0.58%. For the same molecule, the “Population Membrane Permeable-Phenotype (%)” value [5] was 3.68% and 0.91%, the “Population Mitochondria Different-Phenotype (%)” value [5] was 13.1% and 22.73% and the “Population Mitotic Cells (%)” value [5] was 93.46% and 80.36%. For the same molecule, the “Population Normal (%)” value [5] was 100% and 99.42%, the “Population Apoptotic (%)” value [6] was 10.91% and 21.43% and the “Population Fragmented Nuclei (%)” value [6] was 4.49% and 5.56%. For the same molecule, the “Population Healthy Nuclei (%)” value [6] was 86.38% and 55.56%, the “Population Hoechst High Intensity Objects (%)” value [6] was 0% and 2.7% and the “Population Membrane Permeable-Phenotype (%)” value [6] was 2.12% and 5%. The “Population Mitochondria Different-Phenotype (%)” value [6] was 57.5% and 60%, the “Population Mitotic Cells (%)” value [6] was 89.09% and 78.57% and the “Population Normal (%)” value [6] was 100% and 97.3%.
